Assay results published in PMC2688442 (Analytical biochemistry, 2009).

Experiments:
nNOS in 293T/nNOS cells = assay: Activation of nNOS in 293T/nNOS cells by A23187; format: cell-based, rat; conditions: A23187 5 μM, after the 8 h-incubation, deduced from Fig. 1C
Summary of the method: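 HEK 293T cells stably transfected with rat nNOS cDNA (lipofection, Geneticin 0.8 mg/ml selection, single-cell cloning, highest-expressing clone), maintained in DMEM with 0.4 mg/ml Geneticin. At ~80% confluence, cells were exposed to 5 μM A23187 or left untreated, alongside WT 293T cells ± A23187. Nitrite in the culture medium was measured by Griess reagent at different times.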

293T/nNOS cells = format: cell-based; conditions: for Cell health after treatment: 293T/nNOS cells during the period of A23187 stimulation; for Cytotoxicity: by visual inspection under a microscope; for Inhibition of cell growth: experimental conditions of the inhibition assay
nNOS over eNOS = conditions: cited from earlier work
[1] = tested on: nNOS over eNOS in rat tissue; conditions: cited from earlier work

Structure (SMILES): CNc1ccc2oc(C[C@H]3O[C@@]4(CC[C@H]3C)O[C@H]([C@H](C)C(=O)c3ccc[nH]3)[C@H](C)C[C@H]4C)nc2c1C(=O)O [A23187]
- Nitrite concentration (nNOS in 293T/nNOS cells): ~ 18 μM
- Cell death with A23187 stimulation (293T/nNOS cells; 293T/nNOS cells, after 10 h with A23187): no obvious cell death

Structure (SMILES): N=C(Nc1ccc(CCNCc2cccc(Cl)c2)cc1)c1cccs1 [AR-R17477]
- Cell health after treatment (293T/nNOS cells): remained healthy
- Cytotoxicity (293T/nNOS cells; 293T/nNOS cells): no obvious cytotoxicity
- Inhibition of cell growth (293T/nNOS cells; 293T/nNOS cells): Neither compound 3 nor AR-R17477 inhibited cell growth

Structure (SMILES): CCSC(N)=NCCC[C@H](N)C(=O)O [Et-TC, S-ethyl-L-thiocitrulline]
- Selectivity in vitro for nNOS inhibition over eNOS (in words) (nNOS over eNOS): more selective

Structure (SMILES): CSC(N)=NCCC[C@H](N)C(=O)O [Me-TC, S-methyl-L-thiocitrulline]
- Inhibition of nNOS over eNOS in rat tissue (in words) [1]: better than Et-TC

Structure (SMILES): N=C(NCCC[C@H](N)C(=O)O)N[N+](=O)[O-] [NNA, N^ω-Nitro-L-arginine]
- Cell health after treatment (293T/nNOS cells): remained healthy
- Cell death (293T/nNOS cells; 293T/nNOS cells under the experimental conditions of the inhibition assay): No cell death was observed

Structure (SMILES): Cc1cc(N)nc(CC2CNCC2NCCNCCc2cccc(F)c2)c1 (centres unmarked) [compound 3, N-[4-(6-amino-4-methylpyridin-2-ylmethyl)pyrrolidin-3-yl]-N′-(3-fluorophenylethyl) ethane-1,2-diamine]
- Cytotoxicity (293T/nNOS cells; 293T/nNOS cells): no obvious cytotoxicity
- Inhibition of cell growth (293T/nNOS cells; 293T/nNOS cells): Neither compound 3 nor AR-R17477 inhibited cell growth
